Laboratory results published in ChEMBL document CHEMBL1142957, “Total structure and inhibition of tumor cell proliferation of laxaphycins” (J Med Chem, 2007).

Columns and labels:
CEM-VM1 [1] = assay: Interaction index, ratio of IC50 for CEM/VM1 cells in presence of 0.4 uM laxaphycin A/IC50 for CEM/VM1 cells; assay type: functional, Homo sapiens
CEM-VM1 [2] = assay: Antiproliferative activity against teniposide-resistant CEM/VM1 after 72 hrs in presence of 1 uM laxaphycin A; assay type: functional, cell-based; settings: Homo sapiens, CEM-VM1, 72 h
In short: (§1)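 Leukemic lymphoblasts (parent CCRF-CEM, Pgp-overexpressing CEM/VLB100, topo II-altered CEM/VM-1) grown in RPMI 1640 with 10% FCS and antibiotics, 37 °C, 5% CO2. Serial dilutions in medium added to 2 × 10⁵ cells/mL for 3 days, medium not renewed. Survivors counted on a Coulter counter. Triplicate, averaged.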

CCRF-CEM [3] = assay: Interaction index, ratio of IC50 for CCRF-CEM cells in presence of 0.4 uM laxaphycin A/IC50 for CCRF-CEM cells; assay type: functional, Homo sapiens
[4] = Cytotoxicity against human PA1 cells after 48 hrs by Hoechst 33342 assay; assay type: cell-based; settings: pa-1, 48 h
In short: (§2)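 Adherent lines in Glutamax MEM with Earle's salts, FCS, vitamins, pyruvate, NEAA, glutamine, gentamycin. Seeded 5 × 10³ cells/well, adhered 16 h, then 48 h continuous exposure in 0.5% DMSO (solvent control). After resazurin read, cells PBS-rinsed and stored at −80 °C. Then thawed and given 30 µg/mL Hoechst 33342 in Tris pH 7.4/EDTA/NaCl buffer, 1 h at 37 °C, fluorescence 360/460 nm (DNA ∝ biomass). Two independent assays in triplicate, mean ± SD.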

CCRF-CEM [5] = assay: Antiproliferative activity against drug-sensitive CCRF-CEM cells after 72 hrs in presence of 0.2 uM laxaphycin A; assay type: functional, cell-based; settings: Homo sapiens; in short: as §1
CCRF-CEM [6] = assay: Cytotoxicity against drug-sensitive CCRF-CEM cells after 72 hrs; assay type: cell-based; settings: Homo sapiens; in short: as §1
[7] = Cytotoxicity against human […] cells after 48 hrs by Hoechst 33342 assay; assay type: cell-based; in short: as §2
L929 [8] = assay: Cytotoxicity against mouse L929 cells after 48 hrs by Hoechst 33342 assay; assay type: cell-based; settings: l929, 48 h; in short: as §2
CEM-VM1 [9] = assay: Antiproliferative activity against teniposide-resistant CEM/VM1 after 72 hrs in presence of 2 uM laxaphycin A; assay type: functional, cell-based; settings: Homo sapiens, CEM-VM1, 72 h; in short: as §1
DLD-1 [10] = assay: Survival of human DLD1 cells at 2 uM after 48 hrs by RRT assay; assay type: functional
In short: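 Adherent cells cultured in Glutamax Eagle's MEM with Earle's salts, fetal calf serum, vitamins, pyruvate, nonessential amino acids, glutamine and gentamycin at 37 °C, 5% CO2. Seeded 5 × 10³ cells/well, 16 h adhesion, then 48 h continuous exposure in 0.5% DMSO, alone or combined. Resazurin (25 µg/mL in MEM) added for 1 h at 37 °C, fluorescence 530/590 nm; survival as percentage of solvent controls after blank subtraction; two independent experiments in triplicate, averaged.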

MCF7 [11] = assay: Cytotoxicity against human MCF7 cells after 48 hrs by Hoechst 33342 assay; assay type: cell-based; settings: MCF7, 48 h; in short: as §2
CCRF-CEM [12] = assay: Antiproliferative activity against drug-sensitive CCRF-CEM cells after 72 hrs in presence of 2 uM laxaphycin A; assay type: functional, cell-based; settings: Homo sapiens; in short: as §1
DLD-1 [13] = assay: Cytotoxicity against human DLD1cells after 48 hrs by RRT; assay type: cell-based; settings: dld-1, 48 h
In short: (§3)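 Adherent lines in supplemented Glutamax MEM, 37 °C, 5% CO2. Seeded 5 × 10³ cells/well, adhered 16 h, then treated 48 h continuously, alone or in combination, in 0.5% DMSO (solvent control). Resazurin 25 µg/mL in MEM added, 1 h at 37 °C, fluorescence 530/590 nm. Survival = % of control after blank subtraction; IC50 from concentration–survival curve. Two independent assays in triplicate.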

CEM-VLB [14] = assay: Antiproliferative activity against vinblastine-resistant CEM/VLB100 after 72 hrs in presence of 0.4 uM laxaphycin A; assay type: functional, cell-based; settings: Homo sapiens; in short: as §1
CCRF-CEM [15] = assay: Interaction index, ratio of IC50 for CCRF-CEM cells in presence of 1 uM laxaphycin A/IC50 for CCRF-CEM cells; assay type: functional, Homo sapiens
CEM-VLB [16] = assay: Antiproliferative activity against vinblastine-resistant CEM/VLB100 after 72 hrs in presence of 1 uM laxaphycin A; assay type: functional, cell-based; settings: Homo sapiens; in short: as §1
CEM-VLB [17] = assay: Antiproliferative activity against vinblastine-resistant CEM/VLB100 after 72 hrs in presence of 2 uM laxaphycin A; assay type: functional, cell-based; settings: Homo sapiens; in short: as §1
MCF7 [18] = assay: Cytotoxicity against human MCF7 cells after 48 hrs by RRT; assay type: cell-based; settings: MCF7, 48 h; in short: as §3
CCRF-CEM [19] = assay: Interaction index, ratio of IC50 for CCRF-CEM cells in presence of 2 uM laxaphycin A/IC50 for CCRF-CEM cells; assay type: functional, Homo sapiens
CEM-VM1 [20] = assay: Antiproliferative activity against teniposide-resistant CEM/VM1 after 72 hrs in presence of 0.4 uM laxaphycin A; assay type: functional, cell-based; settings: Homo sapiens, CEM-VM1, 72 h; in short: as §1
DLD-1 [21] = assay: Cytotoxicity against human DLD1cells after 48 hrs by Hoechst 33342 assay; assay type: cell-based; settings: dld-1, 48 h; in short: as §2
[22] = Cytotoxicity against teniposide-resistant CEM/VM1 cells after 72 hrs; assay type: cell-based; settings: Homo sapiens, CEM-VM1, 72 h; in short: as §1
[23] = Cytotoxicity against human fibroblasts after 48 hrs by Hoechst 33342 assay; assay type: cell-based; settings: fibroblast; in short: as §2
[24] = Cytotoxicity against human M4Beu cells after 48 hrs by RRT; assay type: cell-based; in short: as §3
CEM-VM1 [25] = assay: Interaction index, ratio of IC50 for CEM/VM1 cells in presence of 0.2 uM laxaphycin A/IC50 for CEM/VM1 cells; assay type: functional, Homo sapiens
PC-3 [26] = assay: Cytotoxicity against human androgen-resistant PC3 cells after 48 hrs by Hoechst 33342 assay; assay type: cell-based; settings: PC-3, 48 h; in short: as §2
CEM-VLB [27] = assay: Interaction index, ratio of IC50 for CEM/VLB100 cells in presence of 0.4 uM laxaphycin A/IC50 for CEM/VLB100 cells; assay type: functional, Homo sapiens
CCRF-CEM [28] = assay: Ratio of IC50 for vinblastine-resistant CEM/VLB100 cells over IC50 for drug-sensitive CCRF-CEM cells; assay type: functional, Homo sapiens
[29] = Cytotoxicity against human […] cells after 48 hrs by RRT; assay type: cell-based; in short: as §3
CEM-VM1 [30] = assay: Interaction index, ratio of IC50 for CEM/VM1 cells in presence of 2 uM laxaphycin A/IC50 for CEM/VM1 cells; assay type: functional, Homo sapiens
CEM-VLB [31] = assay: Antiproliferative activity against vinblastine-resistant CEM/VLB100 after 72 hrs in presence of 0.2 uM laxaphycin A; assay type: functional, cell-based; settings: Homo sapiens; in short: as §1
CCRF-CEM [32] = assay: Interaction index, ratio of IC50 for CCRF-CEM cells in presence of 0.2 uM laxaphycin A/IC50 for CCRF-CEM cells; assay type: functional, Homo sapiens
[33] = Cytotoxicity against human fibroblasts after 48 hrs by RRT; assay type: cell-based; settings: fibroblast; in short: as §3
[34] = Cytotoxicity against vinblastine-resistant CEM/VLB100 cells after 72 hrs; assay type: cell-based; settings: Homo sapiens, CEM/VLB100, 72 h; in short: as §1
[35] = Cytotoxicity against human M4Beu cells after 48 hrs by Hoechst 33342 assay; assay type: cell-based; in short: as §2
PC-3 [36] = assay: Cytotoxicity against human androgen-resistant PC3 cells after 48 hrs by RRT; assay type: cell-based; settings: PC-3, 48 h; in short: as §3
CEM-VLB [37] = assay: Interaction index, ratio of IC50 for CEM/VLB100 cells in presence of 0.2 uM laxaphycin A/IC50 for CEM/VLB100 cells; assay type: functional, Homo sapiens
CCRF-CEM [38] = assay: Antiproliferative activity against drug-sensitive CCRF-CEM cells after 72 hrs in presence of 0.4 uM laxaphycin A; assay type: functional, cell-based; settings: Homo sapiens; in short: as §1
L929 [39] = assay: Cytotoxicity against mouse L929 cells after 48 hrs by RRT; assay type: cell-based; settings: l929, 48 h; in short: as §3
DLD-1 [40] = assay: Increase in cytotoxicity in human DLD1 cells at 2 uM after 48 hrs in presence of 2 uM laxaphycin A by RRT assay; assay type: cell-based; settings: dld-1, 48 h; in short: as §3
DLD-1 [41] = assay: Increase in cytotoxicity in human DLD1 cells at 2 uM after 48 hrs in presence of 1 uM laxaphycin A by RRT assay; assay type: cell-based; settings: dld-1, 48 h; in short: as §3
CEM-VM1 [42] = assay: Antiproliferative activity against teniposide-resistant CEM/VM1 after 72 hrs in presence of 0.2 uM laxaphycin A; assay type: functional, cell-based; settings: Homo sapiens, CEM-VM1, 72 h; in short: as §1
CEM-VLB [43] = assay: Interaction index, ratio of IC50 for CEM/VLB100 cells in presence of 2 uM laxaphycin A/IC50 for CEM/VLB100 cells; assay type: functional, Homo sapiens
CCRF-CEM [44] = assay: Ratio of IC50 for teniposide-resistant CEM/VM1 cells over IC50 for drug-sensitive CCRF-CEM cells; assay type: functional, Homo sapiens
CEM-VM1 [45] = assay: Interaction index, ratio of IC50 for CEM/VM1 cells in presence of 1 uM laxaphycin A/IC50 for CEM/VM1 cells; assay type: functional, Homo sapiens
[46] = Cytotoxicity against human PA1 cells after 48 hrs by RRT; assay type: cell-based; settings: pa-1, 48 h; in short: as §3
DLD-1 [47] = assay: Increase in cytotoxicity in human DLD1 cells at 2 uM after 48 hrs in presence of 1.5 uM laxaphycin A by RRT assay; assay type: cell-based; settings: dld-1, 48 h; in short: as §3
CEM-VLB [48] = assay: Interaction index, ratio of IC50 for CEM/VLB100 cells in presence of 1 uM laxaphycin A/IC50 for CEM/VLB100 cells; assay type: functional, Homo sapiens
CCRF-CEM [49] = assay: Antiproliferative activity against drug-sensitive CCRF-CEM cells after 72 hrs in presence of 1 uM laxaphycin A; assay type: functional, cell-based; settings: Homo sapiens; in short: as §1

IC50 (CCRF-CEM [5]): 0.62 µM
IC50 (CCRF-CEM [12]): 0.35 µM
IC50 (CCRF-CEM [38]): 0.5 µM
IC50 (CCRF-CEM [49]): 0.41 µM
SMILES: CCCCCCC[C@@H]1CC(=O)N[C@@H](C(C)C)C(=O)N[C@@H]([C@@H](O)C(C)C)C(=O)N[C@@H](C)C(=O)N[C@H]([C@@H](O)C(C)C)C(=O)N[C@@H](CCC(N)=O)C(=O)N(C)[C@@H]([C@@H](C)CC)C(=O)N[C@H]([C@@H](O)C(N)=O)C(=O)N[C@@H]([C@@H](C)O)C(=O)N2CCC[C@H]2C(=O)N[C@H](CC(C)C)C(=O)N[C@@H]([C@@H](C)O)C(=O)N1 [LAXAPHYCIN B]
Ratio IC50 (CEM-VM1 [1]): 0.44
IC50 (CEM-VM1 [2]): 0.43 µM
Ratio IC50 (CCRF-CEM [3]): 0.45
Activity [4]: Dose-dependent effect
IC50 (CCRF-CEM [6]): 1.11 µM
Activity [7]: Dose-dependent effect
Activity (L929 [8]): Dose-dependent effect
IC50 (CEM-VM1 [9]): 0.41 µM
Activity (DLD-1 [10]): 90%
IC50 (MCF7 [11]): 0.5 µM
Activity (DLD-1 [13]): Dose-dependent effect
IC50 (CEM-VLB [14]): 0.57 µM
Ratio IC50 (CCRF-CEM [15]): 0.41
IC50 (CEM-VLB [16]): 0.36 µM
IC50 (CEM-VLB [17]): 0.33 µM
IC50 (MCF7 [18]): 1 µM
Ratio IC50 (CCRF-CEM [19]): 0.32
IC50 (CEM-VM1 [20]): 0.6 µM
Activity (DLD-1 [21]): Dose-dependent effect
IC50 [22]: 1.37 µM
Activity [23]: Dose-dependent effect
IC50 [24]: 0.4 µM
Ratio IC50 (CEM-VM1 [25]): 0.53
IC50 (PC-3 [26]): 0.58 µM
Ratio IC50 (CEM-VLB [27]): 0.56
Ratio IC50 (CCRF-CEM [28]): 0.9
Activity [29]: Dose-dependent effect
Ratio IC50 (CEM-VM1 [30]): 0.3
IC50 (CEM-VLB [31]): 0.92 µM
Ratio IC50 (CCRF-CEM [32]): 0.56
Activity [33]: Dose-dependent effect
IC50 [34]: 1.02 µM
IC50 [35]: 0.3 µM
IC50 (PC-3 [36]): 0.8 µM
Ratio IC50 (CEM-VLB [37]): 0.9
Activity (L929 [39]): Dose-dependent effect
Activity (DLD-1 [40]): Active
Activity (DLD-1 [41]): Active
IC50 (CEM-VM1 [42]): 0.72 µM
Ratio IC50 (CEM-VLB [43]): 0.32
Ratio IC50 (CCRF-CEM [44]): 1.2
Ratio IC50 (CEM-VM1 [45]): 0.32
Activity [46]: Dose-dependent effect
Activity (DLD-1 [47]): Active
Ratio IC50 (CEM-VLB [48]): 0.35
